# Laboratory results published in ChEMBL document CHEMBL1275561, “In vitro activities of doripenem, a new broad-spectrum carbapenem, against recently collected clinical anaerobic isolates, with emphasis on the Bacteroides fragilis group” (2008).
# What was measured:
# Format in all cases: functional
# [1] = test system: Parabacteroides distasonis; experiment: Antimicrobial activity against Bacteroides distasonis by agar dilution method
# In short: (§1)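 CLSI agar dilution on enriched brucella agar (5% lysed defibrinated sheep blood, 1 μg/ml vitamin K1), with drug plates made on the test day. Log-phase cells were adjusted to 0.5 McFarland, and about 10^5 CFU/spot was delivered by Steers replicator. Plates were incubated anaerobically at 37°C for 48 h. MIC was the lowest concentration giving a marked growth change versus the control plate. Controls were B. fragilis ATCC 25285 and B. thetaiotaomicron ATCC 29741.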
# [2] = test system: Bacteroides caccae; experiment: Antimicrobial activity against Bacteroides caccae assessed as resistant isolates by agar dilution method
# In short: (§2)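 CLSI agar dilution on enriched brucella agar (5% lysed defibrinated sheep blood, 1 μg/ml vitamin K1), plates made on test day. Log-phase inocula adjusted to 0.5 McFarland; about 10^5 CFU/spot by Steers replicator. Incubated anaerobically at 37°C for 48 h. MIC was the lowest concentration giving a marked change in growth versus the drug-free control plate. Resistance rates used CLSI anaerobe breakpoints. Controls were B. fragilis ATCC 25285 and B. thetaiotaomicron ATCC 29741.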
# [3] = test system: Bacteroides caccae; experiment: Antimicrobial activity against Bacteroides caccae by agar dilution method; in short: as §1
# [4] = test system: Parabacteroides distasonis; experiment: Antimicrobial activity against Bacteroides distasonis assessed as resistant isolates by agar dilution method; in short: as §2
# [5] = test system: Bacteroides fragilis; experiment: Antimicrobial activity against Bacteroides fragilis by agar dilution method; in short: as §1
# [6] = test system: Bacteroides fragilis; experiment: Antimicrobial activity against Bacteroides fragilis assessed as resistant isolates by agar dilution method; in short: as §2
# [7] = test system: Bacteroides ovatus; experiment: Antimicrobial activity against Bacteroides ovatus by agar dilution method; in short: as §1
# [8] = test system: Bacteroides ovatus; experiment: Antimicrobial activity against Bacteroides ovatus assessed as resistant isolates by agar dilution method; in short: as §2
# [9] = test system: Bacteroides thetaiotaomicron; experiment: Antimicrobial activity against Bacteroides thetaiotaomicron by agar dilution method; in short: as §1
# [10] = test system: Bacteroides thetaiotaomicron; experiment: Antimicrobial activity against Bacteroides thetaiotaomicron assessed as resistant isolates by agar dilution method; in short: as §2
# [11] = test system: Bacteroides uniformis; experiment: Antimicrobial activity against Bacteroides uniformis by agar dilution method; in short: as §1
# [12] = test system: Bacteroides uniformis; experiment: Antimicrobial activity against Bacteroides uniformis assessed as resistant isolates by agar dilution method; in short: as §2
# [13] = test system: Phocaeicola vulgatus; experiment: Antimicrobial activity against Bacteroides vulgatus by agar dilution method; in short: as §1
# [14] = test system: Phocaeicola vulgatus; experiment: Antimicrobial activity against Bacteroides vulgatus assessed as resistant isolates by agar dilution method; in short: as §2
# [15] = test system: Bacteroides eggerthii; experiment: Antimicrobial activity against Bacteroides eggerthii by agar dilution method; in short: as §1
# [16] = test system: Bacteroides eggerthii; experiment: Antimicrobial activity against Bacteroides eggerthii assessed as resistant isolates by agar dilution method; in short: as §2
# [17] = test system: Parabacteroides merdae; experiment: Antimicrobial activity against Bacteroides merdae by agar dilution method; in short: as §1
# [18] = test system: Parabacteroides merdae; experiment: Antimicrobial activity against Bacteroides merdae assessed as resistant isolates by agar dilution method; in short: as §2
# [19] = test system: Bacteroides nordii; experiment: Antimicrobial activity against Bacteroides nordii by agar dilution method; in short: as §1
# [20] = test system: Bacteroides nordii; experiment: Antimicrobial activity against Bacteroides nordii assessed as resistant isolates by agar dilution method; in short: as §2
# [21] = test system: Finegoldia magna; experiment: Antimicrobial activity against Finegoldia magna assessed as resistant isolates by agar dilution method
# In short: (§3)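 Agar dilution following CLSI on brucella agar with 5% lysed defibrinated sheep blood and 1 μg/ml vitamin K1, plates made on test day. Log-phase cells at 0.5 McFarland, about 10^5 CFU/spot by Steers replicator, 48 h anaerobic at 37°C. MIC read as the lowest concentration causing a marked growth change versus control. Resistance counted by CLSI anaerobe breakpoints. Eubacterium lentum ATCC 43055 served as control.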
# [22] = test system: Peptoniphilus asaccharolyticus; experiment: Antimicrobial activity against Peptoniphilus asaccharolyticus assessed as resistant isolates by agar dilution method; conditions: pooled result: one value given for 4 cell lines, strains, targets or settings; in short: as §3
# [23] = test system: Anaerococcus prevotii; experiment: Antimicrobial activity against Anaerococcus prevotii by agar dilution method
# In short: (§4)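 Gram-positive anaerobes were tested by CLSI agar dilution on brucella agar enriched with 5% lysed defibrinated sheep blood and 1 μg/ml vitamin K1. Inoculum was log-phase growth at 0.5 McFarland, about 10^5 CFU/spot by replicator. Incubation was anaerobic, 37°C, 48 h. MIC was the lowest concentration with a marked growth change versus the drug-free plate. Eubacterium lentum ATCC 43055 was the control, and tests were repeated if it fell outside the CLSI range.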
# [24] = test system: Peptostreptococcus sp.; experiment: Antimicrobial activity against Peptostreptococcus sp. by agar dilution method
# In short: (§5)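 Log-phase isolates were adjusted to 0.5 McFarland, and about 10^5 CFU/spot was delivered by Steers replicator. Plates were incubated anaerobically at 37°C for 48 h. MIC was the lowest concentration giving a marked growth change versus the control plate. Eubacterium lentum ATCC 43055 was the QC strain, with repeats when out of range.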
# [25] = test system: Cutibacterium acnes; experiment: Antimicrobial activity against Propionibacterium acnes by agar dilution method; in short: as §5
# [26] = test system: Cutibacterium acnes; experiment: Antimicrobial activity against Propionibacterium acnes assessed as resistant isolates by agar dilution method; in short: as §3
# [27] = test system: Propionibacterium; experiment: Antimicrobial activity against Propionibacterium sp. by agar dilution method; in short: as §5
# [28] = test system: Propionibacterium; experiment: Antimicrobial activity against Propionibacterium sp. assessed as resistant isolates by agar dilution method; in short: as §3
# [29] = test system: Clostridioides difficile; experiment: Antimicrobial activity against Clostridium difficile by agar dilution method
# [30] = test system: Clostridium perfringens; experiment: Antimicrobial activity against Clostridium perfringens by agar dilution method
# [31] = test system: [Clostridium] innocuum; experiment: Antimicrobial activity against Clostridium innocuum by agar dilution method
# [32] = test system: [Clostridium] innocuum; experiment: Antimicrobial activity against Clostridium innocuum assessed as resistant isolates by agar dilution method; conditions: pooled result: one value given for 4 cell lines, strains, targets or settings
# [33] = test system: Clostridium paraputrificum; experiment: Antimicrobial activity against Clostridium paraputrificum by agar dilution method
# [34] = test system: Clostridium subterminale; experiment: Antimicrobial activity against Clostridium subterminale by agar dilution method
# [35] = test system: Clostridium tertium; experiment: Antimicrobial activity against Clostridium tertium by agar dilution method
# [36] = test system: Finegoldia magna; experiment: Antimicrobial activity against Finegoldia magna by agar dilution method; in short: as §4
# [37] = test system: Peptoniphilus asaccharolyticus; experiment: Antimicrobial activity against Peptoniphilus asaccharolyticus by agar dilution method; in short: as §4
# [38] = test system: Parvimonas micra; experiment: Antimicrobial activity against Micromonas micros by agar dilution method; in short: as §4
smiles,measurement,setting,value
COc1c(N2C[C@@H]3CCCN[C@@H]3C2)c(F)cc2c(=O)c(C(=O)O)cn(C3CC3)c12 [MOXIFLOXACIN],MIC50,[1],8 µg/mL
same,MIC90,[1],16 µg/mL
same,Activity,[2],50%
same,MIC50,[3],4 µg/mL
same,MIC90,[3],16 µg/mL
same,Activity,[4],53.3%
same,MIC50,[5],1 µg/mL
same,MIC90,[5],8 µg/mL
same,Activity,[6],29.3%
same,MIC50,[7],2 µg/mL
same,MIC90,[7],32 µg/mL
same,Activity,[8],40%
same,MIC50,[9],4 µg/mL
same,MIC90,[9],32 µg/mL
same,Activity,[10],30.8%
same,MIC50,[11],4 µg/mL
same,MIC90,[11],64 µg/mL
same,Activity,[12],14.3%
same,MIC50,[13],8 µg/mL
same,MIC90,[13],64 µg/mL
same,Activity,[14],48.4%
same,MIC50,[15],2 µg/mL
same,MIC90,[15],16 µg/mL
same,Activity,[16],40%
same,MIC50,[17],2 µg/mL
same,MIC90,[17],16 µg/mL
same,Activity,[18],40%
same,MIC50,[19],2 µg/mL
same,MIC90,[19],16 µg/mL
same,Activity,[20],40%
same,Activity,[21],40%
same,Activity,[22],14.8%
same,MIC50,[23],0.5 µg/mL
same,MIC90,[23],16 µg/mL
same,MIC50,[24],0.5 µg/mL
same,MIC90,[24],16 µg/mL
same,MIC50,[25],0.25 µg/mL
same,MIC90,[25],0.5 µg/mL
same,Activity,[26],0%
same,MIC,[27],0.25 µg/mL
same,MIC50,[27],0.25 µg/mL
same,MIC90,[27],0.5 µg/mL
same,Activity,[28],0%
CN[C@H](CC(C)C)C(=O)N[C@H]1C(=O)N[C@@H](CC(N)=O)C(=O)N[C@H]2C(=O)N[C@H]3C(=O)N[C@H](C(=O)N[C@H](C(=O)O)c4cc(O)cc(O)c4-c4cc3ccc4O)[C@H](O)c3ccc(c(Cl)c3)Oc3cc2cc(c3O[C@@H]2O[C@H](CO)[C@@H](O)[C@H](O)[C@H]2O[C@H]2C[C@](C)(N)[C@H](O)[C@H](C)O2)Oc2ccc(cc2Cl)[C@H]1O [VANCOMYCIN],MIC,[29],1 µg/mL
same,MIC,[30],1 µg/mL
same,MIC50,[30],1 µg/mL
same,MIC90,[30],2 µg/mL
same,MIC50,[31],8 µg/mL
same,MIC90,[31],16 µg/mL
same,Activity,[32],0%
same,MIC50,[33],8 µg/mL
same,MIC90,[33],16 µg/mL
same,MIC50,[34],8 µg/mL
same,MIC90,[34],16 µg/mL
same,MIC50,[35],8 µg/mL
same,MIC90,[35],16 µg/mL
same,MIC50,[36],1 µg/mL
same,MIC90,[36],1 µg/mL
same,Activity,[21],0%
same,MIC50,[37],1 µg/mL
same,MIC90,[37],2 µg/mL
same,Activity,[22],2.4%
same,MIC50,[38],1 µg/mL
same,MIC90,[38],2 µg/mL
same,MIC50,[23],1 µg/mL
same,MIC90,[23],2 µg/mL
same,MIC50,[24],1 µg/mL
same,MIC90,[24],2 µg/mL
same,MIC,[25],1 µg/mL
same,MIC50,[25],1 µg/mL
same,MIC90,[25],1 µg/mL
same,Activity,[26],0%
same,MIC,[27],1 µg/mL
same,MIC50,[27],1 µg/mL
same,MIC90,[27],1 µg/mL
same,Activity,[28],0%
CC(=O)NC[C@H]1CN(c2ccc(N3CCOCC3)c(F)c2)C(=O)O1 [LINEZOLID],MIC,[29],1 µg/mL
same,MIC,[30],2 µg/mL
same,MIC50,[30],2 µg/mL
same,MIC90,[30],4 µg/mL
same,MIC50,[31],4 µg/mL
same,MIC90,[31],8 µg/mL
same,Activity,[32],11%
same,MIC50,[33],4 µg/mL
same,MIC90,[33],8 µg/mL
same,MIC50,[34],4 µg/mL
same,MIC90,[34],8 µg/mL
same,MIC50,[35],4 µg/mL
same,MIC90,[35],8 µg/mL
same,MIC,[36],2 µg/mL
same,MIC50,[36],2 µg/mL
same,MIC90,[36],2 µg/mL
same,Activity,[21],0%
same,MIC50,[37],1 µg/mL
same,MIC90,[37],2 µg/mL
same,Activity,[22],0%
same,MIC50,[38],1 µg/mL
same,MIC90,[38],2 µg/mL
same,MIC50,[23],1 µg/mL
same,MIC90,[23],2 µg/mL
same,MIC50,[24],1 µg/mL
same,MIC90,[24],2 µg/mL
same,MIC,[25],0.5 µg/mL
same,MIC50,[25],0.5 µg/mL
same,MIC90,[25],1 µg/mL
same,Activity,[26],0%
same,MIC,[27],0.5 µg/mL
same,MIC50,[27],0.5 µg/mL
same,MIC90,[27],0.5 µg/mL
same,Activity,[28],0%
